For the data set, the system named is MS2 coat protein. Put plainly: apparent Kd, MS2 coat protein; higher = weaker binding; RNA-MaP array; FMN 200 µM where present. Put shortly:
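The titrant was SNAP-549-labelled MS2 coat protein, run from 0.7 or 1.5 nM in doubling steps to 3 µM. It was applied to designs transcribed by stalled E. coli RNA polymerase on Illumina sequencing-chip clusters, without ligand first and then with constant ligand, in 100 mM Tris-HCl pH 7.5, 80 mM KCl, 4 mM MgCl2, BSA, DTT, yeast tRNA and Tween-20. The apparent Kd is the median of filtered per-cluster binding-curve fits, with green signal normalised to red-channel RNA signal and control-cluster median Fmax.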

Where [1] appears, read: designed as: OFF switch for flavin mononucleotide, no ligand.
Setting [2] is: ligand present: flavin mononucleotide, designed as: OFF switch for flavin mononucleotide.
[3] abbreviates: designed as: ON switch for flavin mononucleotide, no ligand.
The mark [4] stands for this setting: ligand present: flavin mononucleotide, designed as: ON switch for flavin mononucleotide.

This note sets out measurements from the EternaBench riboswitch data.

Broadly, the apparent Kd is a dissociation constant that holds for the conditions of the assay.

Regarding “UAUAUAUAGUAAGGAUAUGUAUAUAUUUUAUAAACAGAAGGUACUGACAUGAGGAUCACCCAUGUUUUAGUGUGGGCAUGUAGA”, the “apparent Kd” value came out at 72.1 nM under setting [1] and 109 nM under setting [2]. The corresponding values for “UUUAAGAAUGAAGGAUAUCUAAAAGUAAUCUUAAGAGAAGGUCAAUAGAACAUGAGGAUCACCCAUGUUAGAAUAGAUGGGUUU” are 96.7 nM and 110 nM. With “CUCCGGCGUGUAGGAUAUGGAUCCGAUUAGGAUCCAGAAGGACAUGAGGAUCACCCAUGUACAUGUAAACAGUCAUCACCGGAU”, the “apparent Kd” value reads like this: under setting [1], 8.57 nM; under setting [2], 37.2 nM. With “GGCCCGUAAGGAUAUAAUGCUCAGGUGAAAACCGAGCUCCGUUAGAAGGUACAUGAGGAUCACCCAUGUGAUCG”, the “apparent Kd” value reads like this: under setting [1], 107 nM; under setting [2], 124 nM. For “CAAACAACACAGAAGGCCACGAAGUCCAUGGGUGGAGGAUAUGUGUUAGCUCUGACAUGAGGAUCACCCAUGUCUACGUGAGCU”, the “apparent Kd” value was found to be 5.5 nM under setting [3] and 5.27 nM under setting [4]. In the case of “UAACGACACGCAGGAUAUCUAACAUGAGGAUCACCCAUGUCAGAUGACAGGGUCGCUUUACUGGCAGAGAAGGGCGAUCGAUAC”, the “apparent Kd” value stood at 7.44 nM under setting [1] and 11.2 nM under setting [2].

With “GUAGCUAUCGCAGGAUAUCCUCAGCGGAAACGCACAUGAGGAUCACCCAUGUAAAUAAAUAAUUUGGAGAAGGGCGAUAGCUAC”, the “apparent Kd” value under setting [3] was determined as 323 nM and the “apparent Kd” value under setting [4] was 26.8 nM. Take “CGUAUAUGGGAGAAGGCAUGUCCCAAAGGGCCAUGAGGAUAUCCUAAGUGUACGCUUUGCGACAUGAGGAUCACCCAUGUAGCA”: the “apparent Kd” value by setting is: under setting [3], 7.07 nM; under setting [4], 5.75 nM. “GAGUGACAUGAGGAUCACCCAUGUGAGGAUAUCGGACGGACCAAAUUAACAAUAAAUGCGAGAAGGCACAUCGG”: the “apparent Kd” value by setting is: under setting [1], 58.5 nM; under setting [2], 81.6 nM. As to “AUCAGCACGUGAGGAUAUGCGUCACUGCGAAAGCAGUACGGUAAGAUCACAUGAGGAUCACCCAUGUAGAAGGCACGAGCUGAU”, the “apparent Kd” value under setting [1] came to 16.6 nM and the “apparent Kd” value under setting [2] was found to be 38.1 nM.

Take “AUUUUAAUGUCAGGAUAUGUUAGUUUAUACAUAGUAGAAGGGAUAAUUAUACUCAUGUACAUGAGGAUCACCCAUGUUAAAUAA”: the “apparent Kd” value reads like this: under setting [3], 163 nM; under setting [4], 98.1 nM. Consider “ACAUGUUUUACAGGAUAUGUUUUACAAUAAACAUUCAGUUAUUACGAUUAAACAGAAGGGUAUACAUGAGGAUCACCCAUGUAA”, for which the “apparent Kd” value is, setting by setting: under setting [1], 17.1 nM; under setting [2], 15 nM. “AAUGUGUCAGGAUAUAGUAGACUCCUUGGAACGGUAGUCAGUUAGAAGGGACAUGAGGAUCACCCAUGUCGAGU”: the “apparent Kd” value is 19.3 nM under setting [1] and 19.6 nM under setting [2]. On the same counts, the results for “AUGCUAGUGUGAGGAUAUCAACAUGAGGAUCACCCAUGUUGGAAGUACACGACAUGCGGUACAGGUGAGAAGGUACAUUAGCAU” are 27.4 nM and 53.2 nM. In the case of “CAUUAAUAGUAGAAGGGUCAAGUUUUGGGUAGGGCAGGAUAUACGAACAAGAAACAUGAGGAUCACCCAUGUGUCCAUGUCAUG”, the “apparent Kd” value reads like this: under setting [1], 33.9 nM; under setting [2], 29.6 nM.

Take “CAGGUUAGAGGAUAUACGUAGGUACAGAUCUGUGUGUUCCUACAUGAGGAUCACCCAUGUAGAAGGCUAUCCUG”: the “apparent Kd” value runs as follows: under setting [1], 69.8 nM; under setting [2], 208 nM.

As to “UUGGACGUCGUAGGAUAUGUAGGAUAUUCCUACAUGAGGAUCACCCAUGUUGACAUGGAAGAAGGACAGAAGGACGAUUUCCAU”, the “apparent Kd” value under setting [3] was 284 nM and the “apparent Kd” value under setting [4] was found to be 5.41 nM. As to “UGUGCGUAUGUGAGGAUAUGCUGGUCCUUGGCUCGGCAGAAGGCACAUGAGGAUCACCCAUGUGGUGUCGUACU”, the “apparent Kd” value runs as follows: under setting [1], 108 nM; under setting [2], 104 nM. On the same counts, the results for “UGUCCAUAGCAGAAGGACAUGAGGAUCACCCAUGUAAUCAUACAAAUAAAUGUAGGAUAUGCUAUGGACUAAGAGCGAAAGCUC” are 6.24 nM and 7.26 nM.

As for “CCCUCAACAUGAGGAUCACCCAUGUAGGAUAUCGCUAUUGUAAUCAUGAAACAUGAUUACAAUAGCGAGAAGGACAUAUGACCC”, the “apparent Kd” value under setting [1] was found to be 21.5 nM and the “apparent Kd” value under setting [2] came out at 99.6 nM. Take “GCGCCGCAGCGGUACACGAGACAUGAGGAUCACCCAUGUGACAGAAGGGACUUGUUAAAGGUAGGUCAGGAUAUGUCUUAAAAG”: the “apparent Kd” value under setting [3] came out at 184 nM and the “apparent Kd” value under setting [4] is 56.5 nM. In the case of “CUUUUGUGAGGAUAUCAGUAGUAAAUAAAUAAAAUUACUAUUGAGAAGGCACAUGAGGAUCACCCAUGUUCCUC”, the “apparent Kd” value is, setting by setting: under setting [1], 34.7 nM; under setting [2], 184 nM. “UUUAUACAUGAGGAUCACCCAUGUGAGGAUAUGCUUUAUUAUUAUUAUUAUUAUUAUUGCAGAAGGCACGUUAU”: the “apparent Kd” value reads like this: under setting [1], 39.3 nM; under setting [2], 54.8 nM. For “UAAAAGACUAGUAUGGUAACCUUCACAUGAGGAUCACCCAUGUAGGAUAUGAGCAGAAAAUCUGCUCAGAAGGACAUGCUAGUC”, the “apparent Kd” value reads like this: under setting [1], 3.73 nM; under setting [2], 4.25 nM. As to “AGCUACGUUUCGUAGCAGCUAGGUGAGGAUAUCCUUUUACAUGAGGAUCACCCAUGUUAGCCAUGGGAGAAGGCGCCUAGAAAG”, the “apparent Kd” value was 498 nM under setting [3] and 37.7 nM under setting [4]. As to “UGAGCCUCGUGAGGAUAUACAUGAGGAUCACCCAUGUAAUAAAGUGAACGGAGGUAACUCCGAAUGUAGAAGGCACGAGGCUCA”, the “apparent Kd” value by setting is: under setting [1], 38 nM; under setting [2], 306 nM. As for “UUACGGAUAGAGGAUAUAUUAAGGAAAGUUUCGAUAGAAGGCUAGACAUGAGGAUCACCCAUGUAUAUUGGGAU”, the “apparent Kd” value is, setting by setting: under setting [1], 131 nM; under setting [2], 151 nM. For “GGAUGAGAAACUCAUCCAAUACGAACAUGAGGAUCACCCAUGUAGGAUAUGCUACUCAAAGAGUAGCAGAAGGACAUGUGCCUU”, the “apparent Kd” value runs as follows: under setting [1], 30 nM; under setting [2], 254 nM. Consider “GAGUUACAUGAGGAUCACCCAUGUGGUUGUGGAUAAGGAUAUAUGGUAGGAGGAGGAAUGAUAGAAGGUAUUAGGG”, for which the “apparent Kd” value reads like this: under setting [3], 69 nM; under setting [4], 45.5 nM. In the case of “GGAAAUCAUGUAGGAUAUGCAUGGCGAAGCUACGCAGAAGGACAUGAGGAUCACCCAUGUGCUAGCUACCGAGUUCGGUGGCAA”, the “apparent Kd” value worked out at 90.8 nM under setting [1] and 211 nM under setting [2]. Regarding “GCAUGCUAUGUCAGGAUAUACCUCUGGAUACAUAGGUAGAAGGGACAUGAGGAUCACCCAUGUCCUAAACAUGC”, the “apparent Kd” value reads like this: under setting [1], 12.2 nM; under setting [2], 13.4 nM. For “AAUAACAGAGGAUAUACUAUUUUAUGUAUUUAUUAUUUUGAACAUGAGGAUCACCCAUGUAGAAGGCUGAAUAA”, the “apparent Kd” value worked out at 22.7 nM under setting [1] and 21.7 nM under setting [2].

As for “UACAAUCUAUCUGAGGAUAUCAUGAAAAAAACAUGAGGAUCACCCAUGUGCAGGAAAACUGCAUAUGAGAAGGCAGAUAGAUUGC”, the “apparent Kd” value is, setting by setting: under setting [3], 671 nM; under setting [4], 29.3 nM. Regarding “GGAGCACACAUUAACAUGAGGAUCACCCAUGUCAAAAGACAUGAGGAUAUGGAUCCGAAAAGGAUCCAGAAGGCAUGGAGCUCC”, the “apparent Kd” value is, setting by setting: under setting [3], 169 nM; under setting [4], 10.5 nM. For the sequence “GCGCACUAAGUGAGGAUAUCGUUUAUUUUUAGGAUCGAGAAGGCACAUGAGGAUCACCCAUGUUUGACGUGCGC”, the “apparent Kd” value by setting is: under setting [1], 20.9 nM; under setting [2], 14.1 nM. Consider “UUUUAUUAGUAAGGAUAUACUAGCGAUUAGCUUGUAGAAGGUACAGUCUUAUGUAUAACAUGUUAACAUGAGGAUCACCCAUGU”, for which the “apparent Kd” value was determined as 59.5 nM under setting [3] and 36.1 nM under setting [4].

Take “UGAAUGGCAGGAUAUACAUGAGGAUCACCCAUGUUGCUGCUCUAUAUGCCGUCCUUGAGUAGAAGGGUCAUUUA”: the “apparent Kd” value runs as follows: under setting [1], 19.2 nM; under setting [2], 32.5 nM. In the case of “GCGGUGAUCCUAGCUCACAUGAGGAUCACCCAUGUGCAGUUCAAGGAUAUACGUUGCCGCUCCGCGUAGAAGGUGAACUCGCUA”, the “apparent Kd” value under setting [1] is 43 nM and the “apparent Kd” value under setting [2] was 44.1 nM. The corresponding values for “CUGAUGUCAGGAUAUCGGUGGCUCACUUGUGUGUGCCAGACCGAGAAGGGACAUGAGGAUCACCCAUGUUUCUA” are 21.1 nM and 93.4 nM. With “UGUUUGCGGCAGGAUAUCCAUCCGCGGUGUGGUGGAGAAGGGCUGACAUGAGGAUCACCCAUGUGCGUCCUGUA”, the “apparent Kd” value by setting is: under setting [1], 19.4 nM; under setting [2], 27.5 nM. Regarding “UCGACCCUAGGAUAUACAUGAGGAUCACCCAUGUUUGUCGAAGAACGAACAGUCCUCAGUAGAAGGAGGACGAA”, the “apparent Kd” value amounted to 22.3 nM under setting [1] and 23.8 nM under setting [2].

In the case of “CGUCAUUACUCAGGAUAUGCACCAUACUUGAGGGCAGAAGGGAGUACAUGAGGAUCACCCAUGUACUAUGGGCGCCUAAGAGGU”, the “apparent Kd” value runs as follows: under setting [1], 8.26 nM; under setting [2], 45.1 nM. As to “CGGUGACGUGUAGGAUAUGGCGCUGGGUUUUGGCCAGAAGGACAUGAGGAUCACCCAUGUGGUAGAGGGCUGGCGGCCGCCCGU”, under setting [2], the “apparent Kd” value was 108 nM.

For the sequence “AAAUAACCUAGCAAAAUUUCCUAACAUGAGGAUCACCCAUGUAGAAGGCUGUCCUAAAAUAGGACAGAGGAUAUACGUGCUAGG”, the “apparent Kd” value is 5.01 nM under setting [1] and 7 nM under setting [2]. The corresponding values for “AACGCUAGACUAGGAUAUCGUUUACAUGAGGAUCACCCAUGUAAAGGGUAUUGUCGUCAUACGAACGAGAAGGAGUCGGUAAAU” are 10.4 nM and 26.5 nM. Turning to “GUAGCAUACAGAGGAUAUUCAAAACCGCAAAGCGGACAUGAGGAUCACCCAUGUGGCGAAAGCCGGGAGAAGGCUGAAUGCUAC”, the “apparent Kd” value under setting [3] stood at 18.7 nM and the “apparent Kd” value under setting [4] amounted to 16.1 nM.

Consider “AUGUUGAGCAGUGUAUUAAGAUCACAUGAGGAUCACCCAUGUAGAAGGUAUGAGCUGAUCGCUCAUAAGGAUAUACAUCACUGC”, for which the “apparent Kd” value under setting [1] came out at 69.9 nM and the “apparent Kd” value under setting [2] was 119 nM.

Take “AAUUGGAUGCAGAAGGCAUGGACGACUCGUCACAUUAACAUGAGGAUCACCCAUGUGAAAACACAUGAGGAUAUGCAUCCUAAA”: the “apparent Kd” value is, setting by setting: under setting [3], 17.5 nM; under setting [4], 6.41 nM.
